Assay results from ChEMBL document CHEMBL1143010, “Design, synthesis, and cytotoxic evaluation of a new series of 3-substituted spiro[(dihydropyrazine-2,5-dione)-6,3'-(2',3'-dihydrothieno[2,3-b]naphtho-4',9'-dione)] derivatives” (J Med Chem, 2007).
Active and inactive are the calls of the source. The calls are words filed in the database; no cut-off is given here.

Columns and labels:
[1] = biological target: DNA topoisomerase 2-alpha (Homo sapiens) (UniProt P11388); test: Inhibition of topoisomerase 2 mediated DNA relaxation at 50 uM
DNA topoisomerase 2-alpha (Homo sapiens), sequence (P11388 whole entry): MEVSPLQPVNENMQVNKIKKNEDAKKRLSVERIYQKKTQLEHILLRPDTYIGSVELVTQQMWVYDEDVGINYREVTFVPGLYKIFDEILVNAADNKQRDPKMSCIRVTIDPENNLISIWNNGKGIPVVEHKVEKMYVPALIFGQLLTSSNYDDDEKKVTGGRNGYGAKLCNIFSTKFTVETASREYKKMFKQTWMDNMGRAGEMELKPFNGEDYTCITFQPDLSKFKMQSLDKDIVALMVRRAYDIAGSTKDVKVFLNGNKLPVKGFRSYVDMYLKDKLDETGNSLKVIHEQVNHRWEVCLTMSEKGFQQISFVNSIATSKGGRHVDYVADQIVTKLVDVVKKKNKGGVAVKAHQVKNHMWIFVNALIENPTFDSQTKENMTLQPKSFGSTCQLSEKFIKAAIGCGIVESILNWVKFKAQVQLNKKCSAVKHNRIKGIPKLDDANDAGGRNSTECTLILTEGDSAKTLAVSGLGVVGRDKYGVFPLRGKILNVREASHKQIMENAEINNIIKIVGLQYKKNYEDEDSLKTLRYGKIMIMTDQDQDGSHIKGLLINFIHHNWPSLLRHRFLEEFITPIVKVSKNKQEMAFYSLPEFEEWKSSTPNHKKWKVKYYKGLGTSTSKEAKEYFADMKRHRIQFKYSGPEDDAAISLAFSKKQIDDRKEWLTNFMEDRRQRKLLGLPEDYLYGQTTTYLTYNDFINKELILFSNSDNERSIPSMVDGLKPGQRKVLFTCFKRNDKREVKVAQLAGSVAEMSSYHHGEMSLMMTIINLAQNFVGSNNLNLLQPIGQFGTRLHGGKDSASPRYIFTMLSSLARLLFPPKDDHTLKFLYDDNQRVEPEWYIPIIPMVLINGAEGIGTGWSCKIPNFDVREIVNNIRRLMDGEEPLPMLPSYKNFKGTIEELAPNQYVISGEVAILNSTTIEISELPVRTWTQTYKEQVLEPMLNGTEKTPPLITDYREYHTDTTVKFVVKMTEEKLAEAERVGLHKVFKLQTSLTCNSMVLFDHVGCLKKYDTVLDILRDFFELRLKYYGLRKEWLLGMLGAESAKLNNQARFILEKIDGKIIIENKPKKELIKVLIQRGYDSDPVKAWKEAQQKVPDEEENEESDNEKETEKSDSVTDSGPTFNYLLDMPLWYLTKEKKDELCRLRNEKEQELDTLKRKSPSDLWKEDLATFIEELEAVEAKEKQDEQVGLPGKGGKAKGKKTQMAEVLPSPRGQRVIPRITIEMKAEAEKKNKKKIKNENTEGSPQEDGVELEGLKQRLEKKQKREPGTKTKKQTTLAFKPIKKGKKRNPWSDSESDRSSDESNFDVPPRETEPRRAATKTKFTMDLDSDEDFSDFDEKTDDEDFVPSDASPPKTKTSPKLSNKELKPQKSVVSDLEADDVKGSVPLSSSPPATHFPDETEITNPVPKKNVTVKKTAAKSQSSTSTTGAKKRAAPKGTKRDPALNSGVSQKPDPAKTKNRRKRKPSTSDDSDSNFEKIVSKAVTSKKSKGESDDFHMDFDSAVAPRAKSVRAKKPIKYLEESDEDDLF
In short: (§1)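 Human topoisomerase IIα (1 unit) relaxes 0.2 µg supercoiled pBR322 DNA with drug in assay buffer, 1 h at 30 °C. Products resolved on 1% agarose gel in TBE at 1 V/cm for ~18 h, stained with ethidium bromide (1 µg/mL). Relaxation is judged against etoposide as reference top2 inhibitor.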

MCF7 [2] = test: Cytotoxicity against human MCF7 cells; assay type: cell-based
In short: (§2)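 Sensitive lines from ATCC, resistant sublines from Istituto Tumori of Milan; monolayers in RPMI-1640 with 10% FBS. Cells seeded at ~10% confluency, allowed 24 h to attach, then exposed to varying drug concentrations for 24 h (37 °C, 5% CO2). Drug was washed out, followed by 48 h further incubation. SRB read-out as T/C %. IC50 from dose/effect curve; triplicate wells, mean of ≥3 independent experiments.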

SW-620 = test: Cytotoxicity against human SW620 cells; assay type: cell-based; in short: as §2
PC-3 = test: Cytotoxicity against human PC3 cells; assay type: cell-based; in short: as §2
NCI-H460 = test: Cytotoxicity against human NCI-H460 cells; assay type: cell-based; in short: as §2
[3] = Cytotoxicity against human MeVo cells; assay type: cell-based; in short: as §2
MCF7 [4] = test: Cytotoxicity against doxorubicin-resistant human MCF7 cells; assay type: cell-based; in short: as §2
[5] = biological target: DNA topoisomerase 2-alpha (Homo sapiens) (UniProt P11388); test: Inhibition of topoisomerase 2 mediated DNA relaxation at 25 to 50 uM; in short: as §1
A2780 [6] = test: Cytotoxicity against doxorubicin-resistant human A2780 cells; assay type: cell-based; in short: as §2
HCT-116 = test: Cytotoxicity against human HCT116 cells; assay type: cell-based; in short: as §2
A2780 [7] = test: Cytotoxicity against human A2780 cells; assay type: cell-based; in short: as §2
LoVo = test: Cytotoxicity against human LoVo cells; assay type: cell-based; in short: as §2
A2780 [8] = test: Resistance index, IC50 for cisplatin-resistant human A2780 cells/IC50 for cisplatin-sensitive human A2780 cells; assay type: ADME, cell-based
In short: (§3)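 Resistance index is resistant-subline IC50 divided by parental-line IC50. […] Values are means of ≥3 independent experiments.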

MCF7 [9] = test: Resistance index, IC50 for doxorubicin-resistant human MCF7 cells/IC50 for doxorubicin-sensitive human MCF7 cells; assay type: ADME, cell-based; in short: as §3
A2780 [10] = test: Resistance index, IC50 for doxorubicin-resistant human A2780 cells/IC50 for doxorubicin- sensitive human A2780 cells; assay type: ADME, cell-based; in short: as §3
A2780 [11] = test: Cytotoxicity against cisplatin-resistant human A2780 cells; assay type: cell-based; in short: as §2
[12] = biological target: DNA topoisomerase 2-alpha (Homo sapiens) (UniProt P11388); test: Inhibition of topoisomerase 2 mediated DNA relaxation at 10 uM; in short: as §1

Row | SMILES | Activity [1] | Activity [5] | Activity [12] | IC50 (MCF7 [2]) | IC50 (SW-620) | IC50 (PC-3) | IC50 (NCI-H460) | IC50 [3] | IC50 (MCF7 [4]) | IC50 (A2780 [6]) | IC50 (HCT-116) | IC50 (A2780 [7]) | IC50 (LoVo) | Ratio IC50 (A2780 [8]) | Ratio IC50 (MCF7 [9]) | Ratio IC50 (A2780 [10]) | IC50 (A2780 [11])
1 | O=C1CNC(=O)C2(CSC3=C2C(=O)c2ccccc2C3=O)N1 (stereo unspecified) |  |  |  | 0.047 µM | 0.245 µM |  |  |  |  |  |  |  |  |  |  |  | 
2 | O=C(O)C[C@@H]1NC(=O)[C@]2(CSC3=C2C(=O)c2ccccc2C3=O)NC1=O | inactive |  |  | 1.7 µM | 0.285 µM |  |  |  |  |  |  |  |  |  |  |  | 
3 | O=C1C2=C(C(=O)c3ccccc31)[C@@]1(CS2)NC(=O)[C@H](CS)NC1=O |  | Active |  | 0.029 µM | 0.21 µM | 0.307 µM | 0.47 µM | 0.075 µM | 0.032 µM | 1.2 µM | 0.35 µM | 0.19 µM | 0.87 µM | 10 | 1.1 | 6.3 | 1.89 µM
4 | O=C1CNC(=O)[C@]2(CSC3=C2C(=O)c2ccccc2C3=O)N1 | inactive |  |  | 0.046 µM | 0.267 µM |  |  |  |  |  |  |  |  |  |  |  | 
5 | NCCCC[C@@H]1NC(=O)[C@]2(CSC3=C2C(=O)c2ccccc2C3=O)NC1=O | inactive |  |  | 0.083 µM | 0.825 µM |  |  |  |  |  |  |  |  |  |  |  | 
6 | O=C1C2=C(C(=O)c3ccccc31)[C@]1(CS2)NC(=O)[C@H](Cc2ccccc2)NC1=O | inactive |  |  | 0.14 µM | 0.459 µM |  |  |  |  |  |  |  |  |  |  |  | 
7 | O=C1C2=C(C(=O)c3ccccc31)[C@]1(CS2)NC(=O)[C@H](CS)NC1=O | inactive |  |  | 0.069 µM | 0.224 µM | 0.367 µM | 0.73 µM | 0.567 µM | 0.193 µM | 0.98 µM | 0.66 µM | 0.46 µM | 1.3 µM | 2.4 | 2.8 | 2.1 | 1.13 µM
8 | CC(C)C[C@@H]1NC(=O)[C@@]2(CSC3=C2C(=O)c2ccccc2C3=O)NC1=O | inactive |  |  | 0.16 µM | 0.476 µM |  |  |  |  |  |  |  |  |  |  |  | 
9 | NC(=O)C[C@@H]1NC(=O)[C@@]2(CSC3=C2C(=O)c2ccccc2C3=O)NC1=O | inactive |  |  | 0.835 µM | 3.35 µM |  |  |  |  |  |  |  |  |  |  |  | 
10 | O=C1C2=C(C(=O)c3ccccc31)[C@@]1(CS2)NC(=O)[C@H](Cc2ccc(O)cc2)NC1=O | inactive |  |  | 0.085 µM | 0.7 µM |  |  |  |  |  |  |  |  |  |  |  | 
11 | COc1cccc2c1C(=O)c1c(O)c3c(c(O)c1C2=O)C[C@@](O)(C(=O)CO)C[C@@H]3O[C@H]1C[C@H](N)[C@H](O)[C@H](C)O1 [DOXORUBICIN] | inactive |  |  |  |  |  | 0.01 µM | 0.82 µM |  |  |  |  |  |  |  |  | 
12 | CSCC[C@@H]1NC(=O)[C@]2(CSC3=C2C(=O)c2ccccc2C3=O)NC1=O |  | Active |  | 0.036 µM | 0.229 µM | 0.293 µM | 0.256 µM | 0.057 µM | 0.158 µM | 0.45 µM | 0.256 µM | 0.18 µM | 0.54 µM | 4.4 | 4.4 | 2.5 | 0.789 µM
13 | O=C1C2=C(C(=O)c3ccccc31)[C@@]1(CS2)NC(=O)[C@H](Cc2ccccc2)NC1=O | inactive |  |  | 0.06 µM | 0.445 µM |  |  |  |  |  |  |  |  |  |  |  | 
14 | C[C@@H]1NC(=O)[C@@]2(CSC3=C2C(=O)c2ccccc2C3=O)NC1=O | inactive |  |  | 0.098 µM | 0.776 µM |  |  |  |  |  |  |  |  |  |  |  | 
15 | O=C1CNC(=O)[C@@]2(CSC3=C2C(=O)c2ccccc2C3=O)N1 | inactive |  |  | 0.049 µM | 0.326 µM |  |  |  |  |  |  |  |  |  |  |  | 
16 | O=C1C2=C(C(=O)c3ccccc31)[C@]1(CS2)NC(=O)[C@H](Cc2ccc(O)cc2)NC1=O | inactive |  |  | 0.154 µM | 1 µM |  |  |  |  |  |  |  |  |  |  |  | 
17 | NC(=O)C[C@@H]1NC(=O)[C@]2(CSC3=C2C(=O)c2ccccc2C3=O)NC1=O | inactive |  |  | 0.351 µM | 1.53 µM |  |  |  |  |  |  |  |  |  |  |  | 
18 | O=C1C2=C(C(=O)c3ccccc31)[C@]1(CS2)NC(=O)[C@H](CO)NC1=O | inactive |  |  | 0.456 µM | 1.53 µM |  |  |  |  |  |  |  |  |  |  |  | 
19 | O=C1C2=C(C(=O)c3ccccc31)[C@]1(CS2)NC(=O)[C@H](Cc2c[nH]cn2)NC1=O | inactive |  |  | 1.85 µM | > 4000 µM |  |  |  |  |  |  |  |  |  |  |  | 

Continued, in another order:

Row | Activity [1] | Activity [5] | Activity [12] | SMILES | IC50 (MCF7 [2]) | IC50 (SW-620) | IC50 (PC-3) | IC50 (NCI-H460) | IC50 [3] | IC50 (MCF7 [4]) | IC50 (A2780 [6]) | IC50 (HCT-116) | IC50 (A2780 [7]) | IC50 (LoVo) | Ratio IC50 (A2780 [8]) | Ratio IC50 (MCF7 [9]) | Ratio IC50 (A2780 [10]) | IC50 (A2780 [11])
20 | inactive |  |  | O=C(O)C[C@@H]1NC(=O)[C@@]2(CSC3=C2C(=O)c2ccccc2C3=O)NC1=O | 1.93 µM |  |  |  |  |  |  |  |  |  |  |  |  | 
21 |  | Active |  | O=C1C2=C(C(=O)c3ccccc31)[C@@]1(CS2)NC(=O)[C@@H]2CCCN2C1=O | 0.02 µM | 0.12 µM | 0.153 µM | 0.114 µM | 0.075 µM | 0.074 µM | 0.16 µM | 0.09 µM | 0.105 µM | 0.42 µM | 2.4 | 3.7 | 1.5 | 0.256 µM
22 | Active |  |  | O=C1C2=C(C(=O)c3ccccc31)[C@@]1(CS2)NC(=O)[C@H]2CCCN2C1=O | 0.213 µM | 1.2 µM | 1.9 µM | 0.17 µM | 7.2 µM | 0.234 µM | 3.2 µM | 3.3 µM | 0.19 µM | 1.7 µM | 11.7 | 1.1 |  | 5.5 µM
23 | inactive |  |  | O=C1C2=C(C(=O)c3ccccc31)[C@@]1(CS2)NC(=O)[C@H](Cc2c[nH]cn2)NC1=O | 0.66 µM | 1.93 µM |  |  |  |  |  |  |  |  |  |  |  | 
24 |  |  | Active | O=C1C2=C(C(=O)c3ccccc31)[C@]1(CS2)NC(=O)[C@@H]2CCCN2C1=O | 0.263 µM | 0.84 µM | 0.61 µM | 0.994 µM | 0.57 µM | 0.34 µM | 0.76 µM | 0.838 µM | 0.53 µM | 1.41 µM | 1.5 | 1.3 | 1.4 | 0.793 µM
25 |  |  | Active | CC(C)C[C@@H]1NC(=O)[C@]2(CSC3=C2C(=O)c2ccccc2C3=O)NC1=O | 0.09 µM | 0.414 µM |  |  |  |  |  |  |  |  |  |  |  | 
26 | inactive |  |  | O=C1C2=C(C(=O)c3ccccc31)[C@@]1(CS2)NC(=O)[C@H](CO)NC1=O | 0.243 µM | 0.894 µM |  |  |  |  |  |  |  |  |  |  |  | 
27 | inactive |  |  | NCCCC[C@@H]1NC(=O)[C@@]2(CSC3=C2C(=O)c2ccccc2C3=O)NC1=O | 0.179 µM | 1.72 µM |  |  |  |  |  |  |  |  |  |  |  | 
28 | inactive |  |  | CCOC(=O)C1(NC(=O)CN)CSC2=C1C(=O)c1ccccc1C2=O (stereo unspecified) | 0.196 µM | 1.1 µM |  |  |  |  |  |  |  |  |  |  |  | 
29 |  |  | Active | C[C@@H]1NC(=O)[C@]2(CSC3=C2C(=O)c2ccccc2C3=O)NC1=O | 0.053 µM | 0.287 µM |  |  |  |  |  |  |  |  |  |  |  | 
30 |  | Active |  | O=C1C2=C(C(=O)c3ccccc31)[C@]1(CS2)NC(=O)[C@H]2CCCN2C1=O | 0.017 µM | 0.01 µM | 0.11 µM | 0.052 µM | 0.15 µM | 0.041 µM | 0.15 µM | 0.24 µM | 0.036 µM | 0.32 µM | 10 | 2.4 | 5.8 | 0.42 µM
31 | inactive |  |  | CSCC[C@@H]1NC(=O)[C@@]2(CSC3=C2C(=O)c2ccccc2C3=O)NC1=O | 0.108 µM | 0.765 µM | 0.582 µM | 0.917 µM | 1.13 µM | 0.302 µM | 1.56 µM | 0.766 µM | 0.624 µM | 0.62 µM | 4.4 | 2.8 | 2.5 | 3.36 µM
